Columns and labels:
[1] = tested on: Mus musculus; assay: Antiinflammatory activity against arachidonic acid-induced ear edema in Balb/C mouse at 300 ug/ear administered topically 1 hr before arachidonic acid challenge measured after 60 mins; assay type: functional
Summary of the method: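 Topical application in 100 µL acetone (compound 300 µg, indomethacin 300 µg positive control, vehicle alone) to mouse ear; oedema induced with arachidonic acid (4 mg). Ear width measured with a micrometer screw gauge before and 60 min after induction. Oedema expressed as percentage of normal by comparing left and right ear widths. n = 4–8 per group.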

[2] = tested on: Ileum; assay: Muscle relaxant activity in potassium-depolarized guinea pig ileum assessed as inhibition of calcium-induced contraction at 10 uM; assay type: functional; conditions: Cavia porcellus
Summary of the method: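 Isolated guinea-pig ileum depolarised with potassium; sustained contraction induced by calcium (2.5 mM). Test compounds at 1 × 10⁻⁵ M, with nifedipine 1 × 10⁻⁸ M as reference. Result expressed as % inhibition of the calcium contracture. Mean ± SEM, n = 6–12.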

[3] = tested on: RBL-2H3; assay: Antiinflammatory activity against calcium ionophore A23187-induced beta-hexosaminidase release from rat RBL2H3 cells at 10 uM after 30 mins; assay type: functional; conditions: RBL-2H3, 0.5 h
Summary of the method: (§1)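 RBL-2H3 cells plated at 1 × 10⁵ cells/cm² in 24-well plates and allowed to adhere ≥3 h. Medium replaced with fresh medium containing calcium ionophore A23187 plus compound (0.3–50 µM range; DMSO 0.5% solvent control). Incubation 30 min, 37 °C, 5% CO₂. Supernatant β-hexosaminidase measured with p-nitrophenyl N-acetyl-glucosaminide in citrate pH 4.5 for 1 h at 37 °C, stopped with NaOH, read at 405 nm. Values are % of total (Triton X-100 lysate), spontaneous release subtracted. Triplicate.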

[4] = tested on: RBL-2H3; assay: Antiinflammatory activity against calcium ionophore A23187-induced beta-hexosaminidase release in rat RBL2H3 cells at 50 uM after 30 mins; assay type: functional; conditions: RBL-2H3, 0.5 h; summary of the method: as §1
[5] = tested on: RBL-2H3; assay: Antiinflammatory activity against calcium ionophore A23187-induced beta-hexosaminidase release from rat RBL2H3 cells after 30 mins; assay type: functional, cell-based; summary of the method: as §1
[6] = tested on: Ileum; assay: Muscle relaxant activity in potassium-depolarized guinea pig ileum assessed as inhibition of calcium-induced contraction at 10 nM; assay type: functional; conditions: Cavia porcellus
Summary of the method: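 Isolated guinea-pig ileum, depolarised with potassium, in which calcium (2.5 mM) induced a sustained contraction. The agent was applied at 1 × 10^-8 M, and activity was expressed as percent inhibition of the calcium contracture. Values are given as mean with SEM, n = 6.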

| Compound | inhibition (INH) [1] | inhibition at 10 µM [2] | inhibition at 10 µM [3] | inhibition at 50 µM [4] | inhibition [5] | inhibition at 0.01 µM [6] |
| --- | --- | --- | --- | --- | --- | --- |
| COc1ccc2c(c1)c(CC(=O)O)c(C)n2C(=O)c1ccc(Cl)cc1 [INDOMETHACIN] | 50% | – | – | – | – | – |
| O[C@H]1c2ccccc2C[C@@]1(Cc1ccccc1)C1=Cc2ccccc2C1 | 59% | 36.4% | 40% | 75% | Dose-dependent effect | – |
| COC(=O)C1=C(C)NC(C)=C(C(=O)OC)C1c1ccccc1[N+](=O)[O-] [NIFEDIPINE] | – | – | – | – | – | 48.1% |
| O[C@H]1c2ccccc2C[C@]1(Cc1ccccc1)C1=Cc2ccccc2C1 | 45% | 18.9% | 45% | 96% | Dose-dependent effect | – |

Reference: ChEMBL document CHEMBL1156047, “Diastereoisomers of 2-benzyl-2, 3-dihydro-2-(1H-inden-2-yl)-1H-inden-1-ol: potential anti-inflammatory agents” (2009)
